Shown are actives, neighbours in structure and some others; about 2.2% of the full set was active somewhere.
V-ATPase pH = regulators of yeast V-ATPase proton transport; S. cerevisiae, pHLuorin cytosolic pH fluorescence; response, % at 10 µM; actives 0.37% (n = 350,000); AID 504577; in the data active = response mostly above about 7.3%, no sharp cut-off; inactive = mostly below about 5.4%; note: actives read high
Granule exo inh = blocks lytic granule exocytosis. inhibition, % at 10 µM. actives 0.66% (n = 360,000). TALL-104 LAMP-1 surface exposure, flow cytometry; cells stimulated with thapsigargin and PMA;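 active = inhibition above about 55%, limit read from the data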
ASAP1 inh = inhibitors of human ASAP1 ArfGAP activity; Q9ULH1; ASAP1-stimulated ARF1 GTP hydrolysis, GDP FP detection; inhibition, % at 16.5 µM; actives 0.19% (n = 360,000); in the data active = inhibition above about 25%
ARFGAP1 inh = rat ARFGAP1 inhibition | Q62848 | actives 0.26% (n = 360,000) | inhibition, % at 16.5 µM | AID 651572 | Arfgap1-stimulated ARF1 GTP hydrolysis, GDP FP detection;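 active = inhibition above a per-plate limit, mean inhibition of low control wells plus 3 SD, cut at about 25% in these data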
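Material: rat Arfgap1 catalytic domain, aa 1-136; also added: human ARF1(Δ1-17)-GTP substrate; compound dosing: one concentration, 16.5 µM, DMSO 1.26%; incubation: GTP hydrolysis reaction 2 h at 25 °C; measured by: Tracer-displacement fluorescence polarization with EDTA stop, 620/688 nm; evaluation: % inhibition from polarization; repeats: one replicate per compound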
CendR NRP1 mod = alters CendR peptide binding to human NRP-1. O14786. FAM-RPARPAR peptide binding to NRP-1, fluorescence polarization. inhibition, % at 25 µM. actives 0.85% (n = 360,000);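 active = inhibition or corrected inhibition above about 18%, plus a signal ratio from 0.5 to 1.5, limit read from the data, passing the limit was not always enough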
Granule exo CP1 = blocks lytic granule exocytosis; shares compounds with Granule exo inh; TALL-104 cells, LAMP-1 externalization, flow cytometry; stimulated with PMA plus thapsigargin; inhibition, % at 10 µM; actives 11% (n = 1,500); AID 651954; in the data active = inhibition above about 60%
Numbers stand for hits; . = inactive; / = not tested or not shown.

SMILES | V-ATPase pH | Granule exo inh | ASAP1 inh | ARFGAP1 inh | CendR NRP1 mod | Granule exo CP1
CCN(CC)S(=O)(=O)c1ccc(N2CCCC2)c(NC(=O)c2ccc(OC)cc2OC)c1 | . | 72 | . | . | . | .
Cc1ccc(OCc2ccc(-c3ccccc3)cc2)c([N+](=O)[O-])n1 | . | 88 | . | . | . | .
COc1ccc(CN(C)CC2CCCN(CCc3ccc(F)cc3)C2)cc1OC (centres undefined) | . | 60 | . | . | . | .
CCOC(=O)C1(CCOc2ccccc2)CCN(Cc2ccc(OCC)c(CO)c2)CC1 | . | 81 | . | . | . | .
COc1cc(CN(C)CC2CCCN(CCc3ccccc3F)C2)cc(Cl)c1OC (centres undefined) | . | 56 | . | . | . | .
CN(CCOc1ccccc1)CC(=O)Nc1ccc([N+](=O)[O-])cc1Cl | . | 73 | . | . | . | .
CCOC(=O)C1(CCOc2ccccc2)CCN(Cc2cccc(F)c2)CC1 | . | 64 | . | . | . | .
COc1ccccc1OCCNC(=O)CSC(=S)N1CCCC1 | . | . | . | . | . | /
OCCOCCn1c(C(CO)Nc2nc(-c3ccc(Cl)cc3)cs2)nc2ccccc21 (centres undefined) | . | . | . | . | . | /
COc1ccccc1N1CCN(Cc2ccc(OC)c(OC)c2OC)CC1 | . | . | . | . | . | /
CCCN1CCC(=O)N([C@H](CSc2ccccc2)CC(C)C)CC1 | . | . | . | . | . | /
O=C1CC/C=C\C[C@@H](CC(=O)N(CCO)Cc2ccccc2)C(=O)N[C@H](Cc2ccccc2)CO1 | . | 81 | . | . | . | .
O=C(c1ccc2nc[nH]c2c1)N1CCN(c2ncc(C(F)(F)F)cc2Cl)CC1 | . | . | . | . | . | /
Nc1nc(=O)n(C2OC(CO)C(O)C2O)cc1F (centres undefined) | / | . | . | . | . | /
COc1cccc(-c2nc(N3CCCCC3)c3ccccc3n2)c1O | . | 77 | . | . | . | .
COc1ccccc1Cc1c(-c2ccco2)nc2c3ccccc3ccn12 | / | 76 | . | . | . | .
CCOC(=O)C1(CCc2ccccc2)CCN(Cc2cc(OC)c(OC)cc2OC)CC1 | . | 64 | . | . | . | .
CCOc1ccc(S(=O)(=O)N2CCN(Cc3ccc4c(c3)OCO4)CC2)cc1C | . | 65 | . | . | . | .
Cc1ccc(S(=O)(=O)Nc2ccccc2-c2ccccc2NS(=O)(=O)c2ccc(C)cc2)cc1 | . | . | . | . | . | /
C[C@@H]1ON(C)[C@H]2C[C@H]3c4[nH]c5c(-c6cccc(F)c6)cccc5c4CCN3C(=O)[C@@H]12 | / | / | . | . | / | /
COc1ccc(OC)c(NC(=O)CSc2nnc(CNC(=O)c3cc(OC)c(OC)c(OC)c3)o2)c1 | . | . | . | . | . | /
Cc1cc(C)c(NC(=O)CN(C)C(=O)CCC(=O)c2ccc(C)s2)c(C)c1 | . | . | . | . | . | /
COc1cc2nc(Nc3ccc(F)cc3)nc(N)c2cc1OC | . | 65 | . | . | . | .
CCn1c(=O)c(C(=O)CN(C)CC(=O)Nc2ccccc2Br)c(N)n(Cc2ccccc2)c1=O | . | . | . | . | . | /
COc1ccccc1N(C(=O)c1snc(C(N)=O)c1N)C(C(=O)NCc1ccccc1)c1ccc(C)o1 (centres undefined) | . | 73 | . | . | . | .
SMILES | V-ATPase pH | Granule exo inh | ASAP1 inh | ARFGAP1 inh | CendR NRP1 mod | Granule exo CP1
Cc1ccc(C(=O)NCCN2CCOCC2)c(Cl)c1 | . | 56 | . | . | . | .
Cn1sc2ccccc2c1=O | . | . | . | . | . | /
CCOC(=O)c1c(NC(=O)C(NCCN(C)C)c2ccccc2)sc2c1CCCC2 (centres undefined) | . | 70 | . | . | . | .
Cc1cc(C)cc(N2C(=O)CC(Sc3ccccc3C(=O)O)C2=O)c1 (centres undefined) | . | 84 | . | . | . | .
COC(=O)[C@]12C[C@H](CC(=O)NCCCN3CCCC3=O)C(=O)N(Cc3ccccc3)C1=C[C@H](C1CCCC1)O[C@@H]2C | / | / | . | . | / | /
Cc1ccc(/C=N/n2c(C)cc(C)c(C#N)c2=O)o1 | . | . | . | . | . | /
CN1CCN(c2cc(-c3ccccc3)nc3cc(-c4ccc(F)cc4)nn23)CC1 | . | 103 | . | . | . | 100
CC(C)C(NS(=O)(=O)c1cccc(C(F)(F)F)c1)C(=O)N1CCc2ccccc2C1 (centres undefined) | . | 76 | . | . | . | .
CCOC(=O)CCCCCC(=O)Nc1ccc2c(c1)C(=O)N([C@H](C)CO)C[C@H](C)[C@@H](CN(C)S(C)(=O)=O)OCCCC[C@@H](C)O2 | . | . | . | . | . | /
COC(C[C@@H](O)[C@H](C)[C@@H](O)COCc1ccccc1)OC | . | 70 | . | . | . | .
CNC(=S)N/N=C/c1c(C)cccc1Cl | . | . | . | . | . | /
COc1ccc2nc(NC(=O)c3cccc(S(=O)(=O)N4CCOCC4)c3)sc2c1 | . | . | . | . | . | /
CC(C)Nc1ccc(Nc2ccnc3cc4ccccc4cc23)cc1 | . | 79 | . | . | . | .
CCCOc1ccc(/C=C/C(=O)NC2CCCCC2)cc1OC | . | . | . | . | . | /
C=CCOc1cccc(C(=O)N2CCCC(Nc3ccc(F)cc3)C2)c1 (centres undefined) | . | . | . | . | . | /
Cc1ccc(C)c(S(=O)(=O)NCCCc2ccccc2)c1 | . | 58 | . | . | . | .
CCCCn1c(=O)[nH]c(=O)c2c1nc(-c1ccc(-c3ccccc3Br)o1)n2CCOC | . | 56 | . | . | . | .
CC(CCN1CCN(c2ccc(F)cc2)CC1)c1ccccc1 (centres undefined) | . | 57 | . | . | . | .
COc1cc(CN2CCN(C(c3ccccc3)c3ccccc3)CC2)cc(OC)c1OC | . | 64 | . | . | . | .
CC(C)NC(=O)N(C)C[C@H]1Oc2ccc(NC(=O)C3CC3)cc2C(=O)N([C@H](C)CO)C[C@@H]1C | . | 79 | . | . | . | .
COc1ccc(C2CC(=O)Oc3c(C(CCN4CCCCC4)c4ccc(N(C)C)cc4)c(OC)cc(OC)c32)cc1 (centres undefined) | . | . | . | . | . | /
COc1ccccc1OCCn1cc(C(=O)C(C)C)c2ccccc21 | . | 60 | . | . | . | .
Cc1ccc(C)c(C(=O)CN2C(=O)NC3(CCCCCC3)C2=O)c1 | . | . | . | . | . | /
O=C(NCCC(=O)N(CCc1ccccc1)Cc1ccccc1)c1ccc(Br)cc1 | . | . | . | . | . | /
CCOC(=O)C1(Cc2cccc(Cl)c2)CCCN(C(=O)c2c(CC)noc2C)C1 (centres undefined) | . | 59 | . | . | . | .
Cc1ccccc1S(=O)(=O)Cc1ccc(C(=O)NC(C)c2ccc3c(c2)OCCO3)o1 (centres undefined) | . | . | . | . | . | /
Cc1ccc2c(CN(C)Cc3ccc(Cl)cc3Cl)cc(=O)oc2c1 | . | 67 | . | . | . | .
COc1ccc(CNC(=O)C2CCCN(S(=O)(=O)c3ccc(Br)s3)C2)cc1 (centres undefined) | . | 69 | . | . | . | .
COC(=O)C1=C(C)N(C)C(=NCc2ccccc2)NC1c1cccc(Cl)c1 (centres undefined) | / | / | . | . | / | /

Screening data as filed in PubChem.
